Laboratory results published in ChEMBL document CHEMBL4385624, “l-Type amino acid transporter 1 activity of 1,2,3-triazolyl analogs of l-histidine and l-tryptophan” (Bioorg Med Chem Lett, 2019).

How the values were obtained:
Type in all cases: cell-based
[1] = target: T1, Large neutral amino acids transporter small subunit 1 (Homo sapiens, UniProt Q01650); experiment: Trans-stimulation of human LAT1 expressed in TREx HEK293 cells assessed as induction of [3H]-gabapentin efflux at 200 uM after 3 mins by scintillation counting analysis relative to L-phenylalanine
In short: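 [³H]-gabapentin-preloaded HEK-hLAT1 cells (inducible) were treated with compound at 200 μM. Efflux rate was taken at 3 min and expressed as % of the rate induced by L-phenylalanine, averaged over seven experiments. At least triplicate, 24-well poly-D plates.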

[2] = target: T1, Large neutral amino acids transporter small subunit 1; experiment: Cis-inhibition of human LAT1 expressed in TREx HEK293 cells assessed as inhibition of [3H]-gabapentin uptake preincubated for 3 mins at 37 degC followed by washing with choline buffer and measured after 3 hrs by scintillation counting analysis
In short: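 Inducible hLAT1 HEK cells in 24-well poly-D plates, pH 7.4. Cells were exposed to [³H]-gabapentin (6 nM) plus test compound at 0.1–500 μM. […] Run at least in triplicate.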

[3] = target: T1, Large neutral amino acids transporter small subunit 1; experiment: Cis-inhibition of human LAT1 expressed in TREx HEK293 cells at 200 uM assessed as inhibition of [3H]-gabapentin uptake preincubated for 3 mins at 37 degC followed by washing with choline buffer and measured after 3 hrs by scintillation counting analysis relative to BCH
[4] = target: T1, Large neutral amino acids transporter small subunit 1; experiment: Trans-stimulation of human LAT1 expressed in TREx HEK293 cells assessed as induction of [3H]-gabapentin efflux at 200 uM after 3 mins by scintillation counting analysis
In short: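 HEK cells with inducible hLAT1 were preloaded with [³H]-gabapentin, then exposed to test compound at 200 μM. Efflux rate (fmol/min) was calculated 3 min after compound addition. Data from at least triplicate wells in 24-well poly-D plates.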

T1 sequence (Q01650 whole entry): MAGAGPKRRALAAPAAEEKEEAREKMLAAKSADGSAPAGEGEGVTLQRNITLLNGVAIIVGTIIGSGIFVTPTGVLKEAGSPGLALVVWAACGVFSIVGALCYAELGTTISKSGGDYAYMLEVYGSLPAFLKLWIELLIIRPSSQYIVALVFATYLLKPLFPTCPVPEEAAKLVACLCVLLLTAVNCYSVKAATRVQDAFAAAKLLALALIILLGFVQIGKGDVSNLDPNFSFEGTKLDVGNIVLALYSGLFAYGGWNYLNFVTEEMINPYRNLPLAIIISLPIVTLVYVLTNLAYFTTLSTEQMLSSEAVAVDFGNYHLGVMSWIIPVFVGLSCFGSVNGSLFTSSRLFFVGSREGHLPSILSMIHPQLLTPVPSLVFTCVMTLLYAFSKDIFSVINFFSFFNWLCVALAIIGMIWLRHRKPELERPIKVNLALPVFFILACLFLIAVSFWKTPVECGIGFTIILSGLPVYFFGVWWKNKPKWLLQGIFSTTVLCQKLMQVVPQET

## Cn1cc(C[C@H](N)C(=O)O)nn1
[1]
  Activity: 63%
[2]
  IC50: > 1000 µM
[3]
  inhibition: 20%

## Cc1cn(C[C@H](N)C(=O)O)nn1
[1]
  Activity: 70%
[2]
  IC50: 440 µM
[3]
  inhibition: 38%

## N[C@@H](Cn1cc(Cc2ccccc2)nn1)C(=O)O
[1]
  Activity: 49%
[3]
  inhibition: -6%

## N[C@@H](Cc1cn(Cc2ccccc2)nn1)C(=O)O
[1]
  Activity: 43%

## N[C@@H](Cn1cc(CO)nn1)C(=O)O
[1]
  Activity: 57%
[2]
  IC50: > 1000 µM
[3]
  inhibition: 14%

## N[C@@H](Cn1cc(-c2ccccc2)nn1)C(=O)O
[1]
  Activity: 37%
[2]
  IC50: > 1000 µM
[3]
  inhibition: 13%

## N[C@@H](Cn1nnc2ccccc21)C(=O)O
[1]
  Activity: 100%
[2]
  IC50: 340 µM
[3]
  inhibition: 59%

## N[C@@H](Cc1ccccc1)C(=O)O
[4]
  Activity: 2.7 fmol/min

## N[C@@H](Cc1c[nH]cn1)C(=O)O [HISTIDINE]
[2]
  IC50: 110 µM

## N[C@@H](Cn1ccnn1)C(=O)O
[1]
  Activity: 82%
[2]
  IC50: 160 µM
[3]
  inhibition: 58%
